Measurements as given in article PMC5797940 (Nature, 2013).

Tests used:
[1] = tested on: FRα Y175, K136 and R106 alanine mutants; assay: saturation radioligand-binding assay, FRα Y175, K136 and R106 mutants; set-up: species or system human; conditions: mutations of Y175, K136 and R106 (bond lengths ≥3.1 Å)
Outline: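 Human FRα alanine mutants made by site-directed mutagenesis, expressed as Fc fusions in transiently transfected HEK293 cells and Ni-NTA purified. 40 nM protein captured on protein G wells (25 mM Tris pH 8.0, 150 mM NaCl, 0.1% Triton X-100) for 40 min. Ligand stripped at pH 3.5 for 1 min. Then 40 min with varied [³H]-folic acid, two washes, scintillation counting. Kd by nonlinear regression, as fold versus wild type.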

human FRα = human FRα (Homo sapiens, UniProt P15328); assay: saturation radioligand-binding assay with [^3H]-folic acid, wild-type FRα–Fc; conditions: fully glycosylated FRα–Fc
FRα = conditions: O4 replaced by an amino group; cited from earlier work
reduced folate carrier = conditions: folate-binding affinity of reduced folate carrier; cited from earlier work

Sequence of human FRα (P15328 23-234): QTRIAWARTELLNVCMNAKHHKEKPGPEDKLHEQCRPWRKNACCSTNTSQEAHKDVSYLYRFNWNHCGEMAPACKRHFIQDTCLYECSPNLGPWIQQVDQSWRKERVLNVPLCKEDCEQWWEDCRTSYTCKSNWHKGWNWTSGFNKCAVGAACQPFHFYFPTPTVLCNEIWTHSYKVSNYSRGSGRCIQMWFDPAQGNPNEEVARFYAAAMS

Compound: Nc1nc(=O)c2nc(CNc3ccc(C(=O)N[C@@H](CCC(=O)O)C(=O)O)cc3)cnc2[nH]1 [folic acid]
- effect of the mutation on folic acid binding [1]: little effect
- folic acid-binding affinity compared with the deglycosylated protein (human FRα): similar

Compound: Nc1nc(N)c2nc(CNc3ccc(C(=O)N[C@@H](CCC(=O)O)C(=O)O)cc3)cnc2n1 [aminopterin]
- affinity for FRα compared with folic acid (FRα): reduced affinity

Compound: CN(Cc1cnc2nc(N)nc(N)c2n1)c1ccc(C(=O)N[C@@H](CCC(=O)O)C(=O)O)cc1 [methotrexate]
- affinity for FRα compared with folic acid (FRα): reduced affinity

Compound: Nc1nc(=O)c2nc(CNc3ccc(C(=O)N[C@@H](CCC(=O)O)C(=O)O)cc3)cnc2[nH]1 [folate]
- Km (reduced folate carrier): 1 to 10 µM
